From ChEMBL document CHEMBL4138134, “Antiplasmodial Chromanes and Chromenes from the Monotypic Plant Species Koeberlinia spinosa” (J Nat Prod, 2018)
pIC50: −log10 of the molar value.

Experiments:
Plasmodium falciparum = assay: Antimalarial activity against chloroquine/mefloquine-resistant Plasmodium falciparum Dd2 measured after 72 hrs by SYBR green1 dye based fluorescence assay; type: functional, organism-based
Method in brief: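 Whole-parasite growth inhibition, 72 h treatment, SYBR Green I fluorescence read-out, IC50 derived. Both fractions and isolated compounds were tested on the chloroquine/mefloquine-resistant Dd2 strain. Artemisinin served as positive control.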

A2780 = assay: Cytotoxicity against human A2780 cells after 2 days by Alamar blue assay; type: cell-based; conditions: A2780, 48 h
[1] = Plasmodium falciparum, Dd2, 72 h

SMILES | pIC50 (Plasmodium falciparum; [1]) | pIC50 (A2780) | pIC50 (Plasmodium falciparum)
COc1cc(C)c2c(c1)CC[C@@](C)(CC(=O)/C=C(\C)CC/C=C(\C)CO)O2 | 4.62 | < 5.00 | –
C/C(=C\CC/C(C)=C/CC[C@]1(C)C=Cc2cc(O)cc(C)c2O1)CO | – | < 5.00 | –
C/C(=C/C(=O)C[C@]1(C)CCc2cc(O)cc(C)c2O1)CC/C=C(\C)CO | – | < 5.00 | –
C/C(=C\CC/C(C)=C/C(=O)C[C@]1(C)CCc2cc(O)cc(C)c2O1)CO | < 3.95 | < 5.00 | –
C/C(=C/CC/C(C)=C\C(=O)C[C@]1(C)CCc2cc(O)cc(C)c2O1)CO | – | < 5.00 | –
C[C@@H]1CC[C@H]2[C@@H](C)C(=O)O[C@@H]3O[C@@]4(C)CC[C@@H]1[C@]32OO4 [ARTEMISININ] | 8.05 | – | –
CC1=CCCC(C)(CC(=O)C[C@]2(C)CCc3cc(O)cc(C)c3O2)OC1 (single isomer, unassigned; diastereomer 2) | – | – | 4.64
CC1=CCCC(C)(CC(=O)C[C@]2(C)CCc3cc(O)cc(C)c3O2)OC1 (single isomer, unassigned; diastereomer 1) | – | < 5.00 | 3.96
C/C(=C\CC/C(C)=C/C(=O)C[C@]1(C)C=Cc2cc(O)cc(C)c2O1)CO | < 3.95 | < 5.00 | –
C/C(=C/CC/C(C)=C/C(=O)C[C@]1(C)CCc2cc(O)cc(C)c2O1)CO | 4.62 | < 5.00 | –
